Experimental data published in ChEMBL document CHEMBL1143829, “Lack of effect of DX-619, a novel des-fluoro(6)-quinolone, on glomerular filtration rate measured by serum clearance of cold iohexol” (Antimicrob Agents Chemother, 2007).

Key:
[1] = Renal clearance in human urine after 4 days; type: ADME, organism-based; conditions: read-out: CL_renal (converted)
Outline: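 Steady-state AUC (AUCss,24) covered 25 h from the start of the day-4 infusion to 24 h after it (linear up/log down rule). CL = dose/AUCss,24. Urine from 0–24 h on day 4 was assayed by LC-MS/MS, and renal clearance = Xu(0–24)/AUCss,24.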

Homo sapiens [2] = test: Effect on renal function in human assessed as serum creatinine concentration at 800 mg, iv after 4 days relative to baseline; type: functional
Homo sapiens [3] = test: Effect on glomerular filtration rate in human assessed as iohexol clearance rate in plasma per 1.73 m2 at 800 mg, iv after 11 days relative to baseline; type: functional
Outline: (§1)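 GFR was measured as plasma clearance of iohexol. A single 20 ml bolus (300 mg/ml) was given on days 1, 4 and 11, timed to match 1 h after the end of the day-4 infusion. Blood was drawn at 120, 150, 180, 210, 240, 270 and 300 min and assayed by HPLC-UV. CL0 = dose × b/c1, with b and c1 from linear regression. Change from baseline used a noninferiority mixed-effects comparison with 95% CI.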

Homo sapiens [4] = test: Effect on renal function in human assessed as creatinine clearance in 24 hrs urine sample at 800 mg, iv after 4 days relative to baseline; type: functional
Outline: (§2)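 Urine was collected over 24 h at baseline (−24 to 0 h), on day 4 (72–96 h) and on day 11 (240–264 h). CLCR = urinary creatinine amount / (SCr × 24 h) × (1.73/BSA), using SCr measured at the start of each collection.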

Homo sapiens [5] = test: Effect on renal function in human assessed as blood urea nitrogen concentration at 800 mg, iv after 11 days relative to baseline; type: functional
[6] = Tmax in human plasma; type: ADME, organism-based
Outline: (§3)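 Plasma was sampled predose, at end of infusion, and 1, 3 and 9 h post-infusion on days 1 and 4, plus 24 h post-infusion on day 5. Drug was assayed by validated LC-MS/MS (0.02–10 µg/ml). Noncompartmental analysis; Cmax taken by observation without interpolation, with Tmax; day-4 values treated as steady state.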

[7] = Cmax […] in human after 1 day; type: ADME, organism-based; conditions: in vivo; outline: as §3
[8] = Clearance in human plasma after 4 days
Homo sapiens [9] = test: Effect on glomerular filtration rate in human assessed as creatinine clearance rate in plasma per 1.73 m2 at 800 mg, iv after 11 days relative to baseline; type: functional
Homo sapiens [10] = test: Effect on renal function in human assessed as serum creatinine concentration at 800 mg, iv after 11 days relative to baseline; type: functional
Homo sapiens [11] = test: Effect on glomerular filtration rate in human assessed as iohexol clearance rate in plasma per 1.73 m2 at 800 mg, iv after 4 days relative to baseline; type: functional; outline: as §1
Homo sapiens [12] = test: Effect on renal function in human assessed as blood urea nitrogen concentration at 800 mg, iv after 4 days relative to baseline; type: functional
[13] = Cmax at steady state in human after 4 days; type: ADME, organism-based; conditions: in vivo; outline: as §3
[14] = Protein binding in human plasma; type: ADME, organism-based; conditions: read-out: PPB (converted)
Outline: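 Plasma ultrafiltrate and matching plasma were sampled on days 1 and 4, predose and 1 and 4 h after infusion start, and assayed by LC-MS/MS (ultrafiltrate range 0.01–5.0 µg/ml). Binding at each time point was calculated from free ultrafiltrate versus total plasma concentration.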

Homo sapiens [15] = test: Effect on glomerular filtration rate in human assessed as creatinine clearance rate in plasma per 1.73 m2 at 800 mg, iv after 4 days relative to baseline; type: functional
Homo sapiens [16] = test: Effect on renal function in human assessed as creatinine clearance in 24 hrs urine sample at 800 mg, iv after 11 days relative to baseline; type: functional; outline: as §2

SMILES: COc1c(N2CC[C@@H](C3(N)CC3)C2)ccc2c(=O)c(C(=O)O)cn([C@@H]3C[C@@H]3F)c12
- CL renal at 96 h [1]: 43.3 mL/min
- Activity (Homo sapiens [2]): 0.3
- Activity (Homo sapiens [3]): -2.44 mL/min
- Activity (Homo sapiens [4]): -32.8
- Activity (Homo sapiens [5]): -2.06
- Tmax [6]: 1.25 h
- Cmax [7]: 8210 ng/mL
- clearance [8]: 166 mL/min
- Activity (Homo sapiens [9]): 94.3 mL/min
- Activity (Homo sapiens [10]): 0.09
- Activity (Homo sapiens [11]): 1.12 mL/min
- Activity (Homo sapiens [12]): 0.69
- Cmax [13]: 8850 ng/mL
- fraction unbound [14]: 0.35
- Activity (Homo sapiens [15]): 95.52 mL/min
- Activity (Homo sapiens [16]): -3.4
